Laboratory results from ChEMBL document CHEMBL4680241, “Structure-activity relationships of triazole-benzodioxine inhibitors of cathepsin X” (Eur J Med Chem, 2020).
pIC50: −log10 of the molar value. Activity calls are given as the source filed them. No cut-off for these calls is given here.

Tests used:
Cathepsin Z [1] = molecular target: T1, Cathepsin Z (Homo sapiens, UniProt Q9UBR2); experiment: Inhibition of human cathepsin X expressed in Pichia pastoris assessed as residual activity at 50 uM using Abz-FEK(Dnp)-OH as substrate incubated for 30 to 45 mins by fluorescence assay relative to control; settings: time 30-45 min
Outline: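 Substrate was Abz-FEK(Dnp)-OH at 3.25 µM final, compound at 50 µM final. Fluorescence (ex 320/em 420 nm) was followed continuously for 30-45 min at 37 °C. Activity was taken from rates relative to no-compound velocity. Two experiments in duplicate.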

Cathepsin S [2] = molecular target: T2, Cathepsin S (Homo sapiens, UniProt P25774); experiment: Inhibition of human cathepsin S expressed in Pichia pastoris using Z-VVR-AMC as substrate by fluorescence assay
Outline: (§1)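 Cathepsin S expressed in P. pastoris, assayed in 100 mM phosphate buffer pH 6.5 containing 5 mM cysteine, 1.5 mM EDTA and 0.1% PEG 8000 after 5 min activation at 37 °C. Substrate was fluorogenic Z-VVR-AMC.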
Target sequence in this assay (P25774 whole entry): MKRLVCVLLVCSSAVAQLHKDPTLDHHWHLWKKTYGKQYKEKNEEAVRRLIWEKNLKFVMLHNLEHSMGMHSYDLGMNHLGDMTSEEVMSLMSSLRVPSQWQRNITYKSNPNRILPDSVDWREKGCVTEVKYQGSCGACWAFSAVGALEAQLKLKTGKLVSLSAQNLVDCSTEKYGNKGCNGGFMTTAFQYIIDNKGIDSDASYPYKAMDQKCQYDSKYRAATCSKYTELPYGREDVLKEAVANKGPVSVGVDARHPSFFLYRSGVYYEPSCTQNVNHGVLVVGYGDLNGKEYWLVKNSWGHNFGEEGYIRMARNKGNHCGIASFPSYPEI

[3] = molecular target: Cathepsin B (Homo sapiens) (UniProt P07858); experiment: Inhibition of human cathepsin B expressed in Escherichia coli at 100 uM using Abz-GIVRAK(Dnp)-OH as substrate by fluorescence assay relative to control
Outline: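 Cathepsin B exopeptidase activity: recombinant enzyme from E. coli in 60 mM acetate buffer pH 5.0 with 5 mM cysteine, 1.5 mM EDTA and 0.1% PEG 8000, activated 5 min at 37 °C. Fluorogenic substrate Abz-GIVRAK(Dnp)-OH.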

Cathepsin S [4] = molecular target: T2, Cathepsin S; experiment: Inhibition of human cathepsin S expressed in Pichia pastoris at 100 uM using Z-VVR-AMC as substrate by fluorescence assay relative to control; outline: as §1
Target sequence in this assay (P25774 115-331 limits assumed): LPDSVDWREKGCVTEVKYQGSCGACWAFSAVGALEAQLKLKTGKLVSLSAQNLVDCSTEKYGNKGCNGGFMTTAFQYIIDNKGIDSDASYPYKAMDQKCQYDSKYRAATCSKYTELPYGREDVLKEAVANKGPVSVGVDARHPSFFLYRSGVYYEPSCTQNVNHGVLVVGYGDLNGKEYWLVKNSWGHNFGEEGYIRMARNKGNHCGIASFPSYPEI

Cathepsin Z [5] = molecular target: T1, Cathepsin Z; experiment: Inhibition of human cathepsin X expressed in Pichia pastoris assessed as residual activity using Abz-FEK(Dnp)-OH as substrate incubated for 30 to 45 mins by fluorescence assay
PC-3 [6] = experiment: Antimigratory activity against human PC-3 cells at 10 uM up to 72 hrs by xCELLigence based RTCA analysis relative to control; type: functional; settings: dose 20 µM; time hrs <=72; in the assay text read “at 20 uM” for “at 10 uM”
Outline: (§2)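 PC-3 cells grown in Advanced DMEM/F-12 (1:1) with 10% FBS, L-glutamine and penicillin/streptomycin. Fibronectin-coated (10 μg/mL) xCELLigence CIM plates held 2 × 10⁴ cells per well. Compound at 10 or 20 μM was added to complete medium (lower chamber) or serum-free medium (upper chamber), with 0.1% DMSO as control. Cell index was read every 15 min for 72 h. Migration was taken as the slope of the curve over a selected interval, normalized to DMSO-treated cells. Means ± SD, two independent assays in duplicate or triplicate.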

[7] = molecular target: Procathepsin L (Homo sapiens) (UniProt P07711); experiment: Inhibition of human cathepsin L expressed in Escherichia coli at 100 uM using Z-FR-AMC as substrate by fluorescence assay relative to control
PC-3 [8] = experiment: Cytotoxicity against human PC-3 cells assessed as reduction in cell viability at 20 uM after 24 to 48 hrs by MTS assay; type: functional, cell-based; settings: time 24-48 hrs
Outline: (§3)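 PC-3 cells seeded at 6.5×10^4 cells/mL in Advanced DMEM/F-12 with 10% FBS and exposed to compound at 10 or 20 µM for 24 h or 48 h. Means ± SD of three independent assays, each in triplicate.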

PC-3 [9] = experiment: Cytotoxicity against human PC-3 cells assessed as reduction in cell viability at 10 uM after 24 to 48 hrs by MTS assay; type: functional, cell-based; settings: time 24-48 hrs; outline: as §3
PC-3 [10] = experiment: Antimigratory activity against human PC-3 cells at 20 uM up to 72 hrs by xCELLigence based RTCA analysis; type: functional, cell-based; settings: time hrs <=72; outline: as §2

T1 sequence (Q9UBR2 whole entry): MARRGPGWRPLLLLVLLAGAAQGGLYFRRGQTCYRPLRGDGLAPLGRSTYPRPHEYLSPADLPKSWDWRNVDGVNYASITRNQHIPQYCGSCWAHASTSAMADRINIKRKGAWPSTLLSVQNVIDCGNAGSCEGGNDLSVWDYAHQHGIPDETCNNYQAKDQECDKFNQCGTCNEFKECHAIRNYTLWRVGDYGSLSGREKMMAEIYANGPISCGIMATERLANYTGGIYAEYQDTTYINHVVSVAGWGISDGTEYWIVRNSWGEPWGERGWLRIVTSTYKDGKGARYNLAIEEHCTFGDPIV
Sequence of Procathepsin L (Homo sapiens) (P07711 114-333 limits assumed): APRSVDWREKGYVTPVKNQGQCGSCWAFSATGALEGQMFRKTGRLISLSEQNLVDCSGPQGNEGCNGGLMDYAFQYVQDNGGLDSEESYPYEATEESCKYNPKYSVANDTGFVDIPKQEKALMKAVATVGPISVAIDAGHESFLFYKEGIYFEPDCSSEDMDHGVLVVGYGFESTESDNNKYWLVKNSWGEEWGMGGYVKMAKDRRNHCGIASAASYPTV

SMILES	Activity (Cathepsin Z [1])	other results
CC(C)Oc1ccc(C(=O)CSc2nncn2C(C)C)cc1	63%	
O=C(CSc1nc(C2CCCCC2)nn1C(=O)C1CCCCC1)c1ccc2c(c1)OCCO2	43%	
N#CCn1ccnc1SCC(=O)c1ccc2c(c1)OCCO2	12%	pIC50 (Cathepsin S [2]): 3.62; inhibition [3]: 30%; inhibition (Cathepsin S [4]): 30%; pIC50 (Cathepsin Z [5]): 5.15; Activity (PC-3 [6]): 21%; inhibition [7]: 30%; Activity (PC-3 [8]): inactive
NC(=O)c1ccc(-n2cnnc2SCC(=O)c2ccc3c(c2)OCCO3)cc1	35%	
Cc1n[nH]c(SCC(=O)c2ccc3c(c2)OCCO3)n1	28%	
O=C(CSc1nccs1)c1ccc2c(c1)OCCO2	22%	
CC(C)n1cnnc1SCC(=O)c1ccc2c(c1)OCO2	24%	
CC(C)n1cnnc1SCC(=O)c1ccc(Br)cc1	77%	
O=C(CSc1ccccc1)c1ccc2c(c1)OCCO2	48%	
O=C(CSc1nc(C2CCCCC2)n[nH]1)c1ccc2c(c1)OCCO2	30%	
CC(C)n1cnnc1SCC(N)c1ccc2c(c1)OCCO2 (configuration not stated)	90%	
CC(C)n1cnnc1SCC(=O)C(C)(C)C	80%	
CC(C)n1cnnc1SCC(=O)c1cccc([N+](=O)[O-])c1	100%	
CC(C)n1cnnc1SCC(=O)c1ccc(O)cc1	73%	
CO/N=C(\CSc1nncn1C(C)C)c1ccc2c(c1)OCCO2	90%	
Cn1ccnc1SCC(=O)c1ccc2c(c1)OCCO2	15%	Activity (PC-3 [9]): inactive; pIC50 (Cathepsin Z [5]): 5.02; Activity (PC-3 [8]): inactive
O=C(CSc1nnc[nH]1)c1ccc2c(c1)OCCO2	23%	
CC(C)n1cnnc1SCC(=O)c1ccc(N(C)C)cc1	41%	
COc1cccc(C(=O)CSc2nncn2C(C)C)c1	73%	
CC(C)n1cnnc1SCC(O)c1ccc2c(c1)OCCO2 (configuration not stated)	98%	
O=C(CSc1nc(-c2ccncc2)n[nH]1)c1ccc2c(c1)OCCO2	33%	

SMILES	Activity (Cathepsin Z [1])	other results
CCOC(=O)COc1ccc(C(=O)CSc2nncn2C(C)C)cc1	60%	
O=C(CSc1nncn1-c1cccnc1)c1ccc2c(c1)OCCO2	22%	
CN(C)c1ccc(-n2cnnc2SCC(=O)c2ccc3c(c2)OCCO3)cc1	55%	
Cn1nnnc1SCC(=O)c1ccc2c(c1)OCCO2	36%	
O=C(CSc1nc(-c2ccccc2)n[nH]1)c1ccc2c(c1)OCCO2	37%	
N#Cc1ccc(-n2cnnc2SCC(=O)c2ccc3c(c2)OCCO3)cc1	20%	Activity (PC-3 [9]): inactive; pIC50 (Cathepsin Z [5]): 4.91; Activity (PC-3 [8]): Active
O=C(CSc1ncc[nH]1)c1ccc2c(c1)OCCO2	17%	pIC50 (Cathepsin Z [5]): 4.87; Activity (PC-3 [8]): inactive
CC(C)n1cnnc1SCC(=O)c1ccc(OCC(=O)O)cc1	85%	
CC(C)n1cnnc1SCC(=O)c1c[nH]c2ccccc12	27%	
COc1ccccc1C(=O)CSc1nncn1C(C)C	49%	
Cc1ccc(C(=O)CSc2nncn2C(C)C)cc1	75%	
O=C(CSc1cccs1)c1ccc2c(c1)OCCO2	39%	
CCn1cnnc1SCC(=O)c1ccc2c(c1)OCCO2	24%	
Cn1cnnc1SCC(=O)c1ccc2c(c1)OCCO2	17%	pIC50 (Cathepsin Z [5]): 4.93; Activity (PC-3 [10]): inactive; Activity (PC-3 [8]): inactive
Cc1[nH]c2ccccc2c1C(=O)CSc1nncn1C(C)C	62%	
CC(C)n1cnnc1SCC(=O)c1ccccc1	100%	
O=C(COc1nnc[nH]1)c1ccc2c(c1)OCCO2	71%	
COc1ccc(C(=O)CSc2nncn2C(C)C)cc1	66%	
CC(C)n1cnnc1SCC(=O)c1ccc(C#N)cc1	92%	
CC(C)n1cnnc1SCC(=O)c1ccc2c(c1)OCCO2	15%	pIC50 (Cathepsin Z [5]): 4.94; Activity (PC-3 [8]): inactive
CC(C)n1cnnc1SCC(=O)c1ccc(OCC#N)cc1	69%	
